Molecules are shown by their SMILES. ≈ marks a conversion by molar mass, not a printed value. Calls of active or inactive are those of the source. The rule behind the calls is not given here.

From ChEMBL document CHEMBL4373711, “Development of 3,5-Dinitrophenyl-Containing 1,2,4-Triazoles and Their Trifluoromethyl Analogues as Highly Efficient Antitubercular Agents Inhibiting Decaprenylphosphoryl-β-d-ribofuranose 2'-Oxidase” (J Med Chem, 2019) come the findings set out here.

Data set [1] can be described thus: Genotoxicity in Salmonella typhimurium TA100 at 30 uM in absence of rat liver S9 fraction by Ames test. The conditions noted are these: salmonella enterica subsp. enterica serovar typhimurium, s9, 30 µM. Type of data set: toxicity.
Data set [2] can be described thus: Genotoxicity in Salmonella typhimurium TA98 at 30 uM in absence of rat liver S9 fraction by Ames test. The format is toxicity. As to conditions: salmonella enterica subsp. enterica serovar typhimurium, s9, 30 µM.
The target in data set [3] is T1, Decaprenylphosphoryl-beta-D-ribose oxidase (Mycobacterium tuberculosis (strain ATCC 25618 / H37Rv)) (UniProt P9WJF1).
T1 sequence (whole entry): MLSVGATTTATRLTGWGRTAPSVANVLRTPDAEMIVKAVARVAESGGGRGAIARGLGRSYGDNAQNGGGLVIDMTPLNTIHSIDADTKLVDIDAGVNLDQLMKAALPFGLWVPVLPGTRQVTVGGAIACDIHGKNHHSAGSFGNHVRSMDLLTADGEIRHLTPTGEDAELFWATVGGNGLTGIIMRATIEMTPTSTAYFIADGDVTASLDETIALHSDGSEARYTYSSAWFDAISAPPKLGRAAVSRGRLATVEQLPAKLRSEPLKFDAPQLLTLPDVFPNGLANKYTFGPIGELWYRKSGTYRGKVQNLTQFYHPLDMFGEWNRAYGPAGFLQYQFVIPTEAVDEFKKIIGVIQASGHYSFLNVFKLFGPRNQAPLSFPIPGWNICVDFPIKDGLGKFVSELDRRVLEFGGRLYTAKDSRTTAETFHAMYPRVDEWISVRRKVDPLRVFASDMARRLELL
As to the kind of experiment: Inhibition of DprE1 in Mycobacterium tuberculosis H37Rv assessed as accumulation of trehalose dimycolates at 10 times MIC measured after 24 hrs in presence of [14C]-acetate by TLC-based autoradiography. The procedure, abridged: (§1)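 M. tuberculosis H37Rv cultures were exposed to compound at final 10× or 100× MIC, or to DMSO, together with [14C]-acetate at 1 µCi/ml final. After 24 h, lipids were extracted in CHCl3/CH3OH (2:1) for 2 h at 65 °C and given two Folch washes. Extracts were run on TLC in CHCl3/CH3OH/H2O (20:4:0.5), then autoradiographed for 7 days at -80 °C.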

In data set [4] the target is T1, Decaprenylphosphoryl-beta-D-ribose oxidase (Mycobacterium tuberculosis (strain ATCC 25618 / H37Rv)). The data set is described as follows: Inhibition of DprE1 in Mycobacterium tuberculosis H37Rv assessed as accumulation of trehalose monomycolates at 10 times MIC measured after 24 hrs in presence of [14C]-acetate by TLC-based autoradiography. The method, boiled down: as §1

Data set [5] concerns the target T2, Decaprenylphosphoryl-beta-D-ribose oxidase (Mycobacterium smegmatis (strain ATCC 700084 / mc(2)155)) (UniProt A0R607).
T2 sequence (whole entry): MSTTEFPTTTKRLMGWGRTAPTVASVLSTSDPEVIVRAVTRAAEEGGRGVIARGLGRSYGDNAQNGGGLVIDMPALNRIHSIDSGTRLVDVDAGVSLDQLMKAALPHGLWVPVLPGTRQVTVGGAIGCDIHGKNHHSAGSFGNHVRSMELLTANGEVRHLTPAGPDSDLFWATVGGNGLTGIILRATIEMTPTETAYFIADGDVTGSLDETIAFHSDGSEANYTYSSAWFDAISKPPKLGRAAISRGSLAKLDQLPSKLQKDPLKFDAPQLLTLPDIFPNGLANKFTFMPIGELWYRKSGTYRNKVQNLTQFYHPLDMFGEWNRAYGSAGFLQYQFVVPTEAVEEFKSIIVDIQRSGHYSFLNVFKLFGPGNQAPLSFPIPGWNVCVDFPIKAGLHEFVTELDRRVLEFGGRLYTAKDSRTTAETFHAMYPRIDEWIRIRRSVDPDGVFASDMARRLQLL
As to the kind of experiment: Inhibition of DprE1 in Mycolicibacterium smegmatis MC2 155 lysate assessed as reduction in epimerization of P[14C]RPP to DP[14C]A at 70 uM measured after 1.5 hrs in presence of NADH by TLC-based autoradiography. Type of data set: subcellular. The procedure, abridged:
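Cell-free DPA synthesis used a membrane/cell-envelope fraction (430 µg), spun at 100 000 × g, from sonicated M. smegmatis mc2155. The fraction was incubated 1.5 h with 15,000 dpm P[14C]RPP and NADH. BTZ was used at 70 µM and test compounds at 700 µM final, both added from DMSO stocks. Lipids were extracted, 25% was resolved by TLC, and autoradiography ran 8 days at -80 °C.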

The test system of data set [6] is Mycobacterium kansasii. The data set is described as follows: Antimycobacterial activity against Mycobacterium kansasii CNCTC My 235/80 after 7 days. The conditions noted are these: CNCTC My 235/80, 168 h. Type of data set: functional. The procedure, abridged: (§2)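 Microdilution in Šula's semisynthetic medium; compounds in DMSO at 32–0.03 µM. Inoculum from 1.0 McFarland suspension diluted 10-4. […] Isoniazid and rifampicin as reference drugs.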

For data set [7], the system named is Mycobacterium tuberculosis. As to the kind of experiment: Antimycobacterial activity against Mycobacterium tuberculosis H37Rv CNCTC My 331/88 after 21 days. Type of data set: functional. The conditions noted are these: H37Rv CNCTC My 331/88, 504 h. The method, boiled down: (§3)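 M. tuberculosis strains (H37Rv and clinical MDR/XDR isolates) tested by microdilution in Šula's semisynthetic medium. Compounds were dissolved in DMSO and tested at 32 to 0.03 µM in twofold steps. Inoculum was a 1.0 McFarland suspension diluted 10-3. Plates were incubated at 37 °C and read at 14 and 21 days.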

The subject of data set [8] is Mycobacterium kansasii. As to the kind of experiment: Antimycobacterial activity against Mycobacterium kansasii 6509/96 after 7 days. Type of data set: functional. The conditions noted are these: 6509/96, 168 h. The method, boiled down: as §2
Data set [9] can be described thus: Cytotoxicity against human A431 cells assessed as cell viability at 30 uM after 48 hrs by CellTiter 96 aqueous one solution assay relative to control. The conditions noted are these: read-out: Activity. Type of data set: cell-based, A-431. The procedure, abridged:
(§4)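 HepG2 (DMEM, 10% FBS, 1 mM pyruvate) or A431 (DMEM, 10% FBS) seeded 10,000 cells/well, 24 h at 37 °C, 5% CO2, then 30 µM compound for 48 h. MTS reagent 60 min, absorbance 490 nm, background subtracted; 0.1% DMSO vehicle = 100%, 10% SDS = 0% viability.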

A further data set relates to A-431. The data set is described as follows: Cytotoxicity against human A431 cells assessed as reduction in cell viability after 48 hrs by CellTiter 96 aqueous one solution assay. Type of data set: cell-based. The conditions noted are these: A-431, 48 h.
The nature of data set [10]: Cytotoxicity against human HepG2 cells assessed as cell viability at 30 uM after 48 hrs by CellTiter 96 aqueous one solution assay relative to control. The format is cell-based. As to conditions: read-out: Activity. The procedure, abridged:
as §4

A further data set has as its system Candida albicans. The data set is described as follows: Antifungal activity against Candida albicans ATCC 24433 CCM 8320 measured after 24 to 48 hrs by alamar blue dye based broth microdilution assay. The format is functional, organism-based.
In data set [11] the test system is Mycobacterium kansasii. The data set is described as follows: Antimycobacterial activity against Mycobacterium kansasii CNCTC My 235/80 after 14 days. Type of data set: functional. The conditions noted are these: CNCTC My 235/80, 336 h. The method, boiled down: as §2
In data set [12] the test system is Mycobacterium kansasii. The data set is described as follows: Antimycobacterial activity against Mycobacterium kansasii 6509/96 after 21 days. The format is functional. The conditions noted are these: 6509/96, 504 h. The method, boiled down:
as §2

Data set [13] concerns Mycobacterium kansasii. The data set is described as follows: Antimycobacterial activity against Mycobacterium kansasii CNCTC My 235/80 after 21 days. Type of data set: functional. As to conditions: CNCTC My 235/80, 504 h. The procedure, abridged: as §2
A further data set concerns Staphylococcus aureus. As to the kind of experiment: Antibacterial activity against Staphylococcus aureus subsp. aureus ATCC 29213 CCM 4223 measured after 24 to 48 hrs by alamar blue dye based broth microdilution assay. The format is functional, organism-based.
In data set [14] the test system is Mycobacterium tuberculosis. As to the kind of experiment: Antimycobacterial activity against Mycobacterium tuberculosis H37Rv CNCTC My 331/88 after 14 days. The format is functional. The conditions noted are these: H37Rv CNCTC My 331/88, 336 h. The procedure, abridged:
as §3

The test system of data set [15] is Mycobacterium avium. The data set is described as follows: Antimycobacterial activity against Mycobacterium avium CNCTC My 330/88 after 21 days. Type of data set: functional. As to conditions: CNCTC My 330/88, 504 h. The procedure, abridged: (§5)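 M. avium was tested by microdilution in Šula's semisynthetic medium, with compounds dissolved in DMSO and serially diluted from 1000 down to 1. Inoculum was a 1.0 McFarland suspension diluted 10-5. Plates were incubated at 37 °C and read at 14 and 21 days. […] Isoniazid and rifampicin served as standards.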

Data set [16] has as its system Mycobacterium kansasii. As to the kind of experiment: Antimycobacterial activity against Mycobacterium kansasii 6509/96 after 14 days. The format is functional. The conditions noted are these: 6509/96, 336 h. The procedure, abridged: as §2
Data set [17] deals with Mycobacterium avium. As to the kind of experiment: Antimycobacterial activity against Mycobacterium avium CNCTC My 330/88 after 14 days. The format is functional. The conditions noted are these: CNCTC My 330/88, 336 h. The procedure, abridged: as §5
The subject of the next data set is HepG2. The data set is described as follows: Cytotoxicity against human HepG2 cells assessed as reduction in cell viability after 48 hrs by CellTiter 96 aqueous one solution assay. Type of data set: cell-based. The conditions noted are these: HepG2, 48 h.

`[N-]=[N+]=[N-].[Na+]` [SODIUM AZIDE]: the Activity result in data set [1] was “Toxic”.

For the molecule `O=[N+]([O-])c1ccc2c(c1)Cc1ccccc1-2` [2-NITROFLUORENE], the Activity entry in data set [2] was “Toxic”.

For the molecule `C[C@H]1COC2(CCN(c3nc(=O)c4cc(C(F)(F)F)cc([N+](=O)[O-])c4s3)CC2)O1`, the inhibition entry in data set [3], in data set [4] and in data set [5] was “Active” in each case.

Regarding `CSc1nnc(-c2cc([N+](=O)[O-])cc([N+](=O)[O-])c2)n1Cc1ccccc1`, the MIC99 was 2 µM (≈ 0.743 µg/mL) in the data set with Mycobacterium kansasii [6]; 1 µM (≈ 0.371 µg/mL) in data set [7]; 4 µM (≈ 1.49 µg/mL) against Mycobacterium kansasii [8]; 4 µM (≈ 1.49 µg/mL) in the data set on Mycobacterium kansasii [11]; 8 µM (≈ 2.97 µg/mL) against Mycobacterium kansasii [12]; 4 µM (≈ 1.49 µg/mL) against Mycobacterium kansasii [13]. In addition, the MIC99 in data set [14] was 0.5 µM (≈ 0.186 µg/mL); in the data set on Mycobacterium avium [15] it was 500 µM (≈ 186 µg/mL); in the data set with Mycobacterium kansasii [16], 8 µM (≈ 2.97 µg/mL); with Mycobacterium avium [17], 500 µM (≈ 186 µg/mL). The viability at 48 h, 30 µM in data set [9] was found to be 83%; in data set [10], 93%. For the same molecule, the IC50 in the data set with A-431 and in the data set on HepG2 was over 30 µM each time. Also, the result in the data set on Candida albicans and in the data set with Staphylococcus aureus was Active.
